PubChem BioAssay
Unmarked numbers belong to inactive results.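 Rule for the calls: active = growth inhibition above 25% in both replicates, a cutoff set 3 SD above the mean; inconclusive = above 25% in only one replicate; inactive = the rest.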

experiment: OD615 S. cerevisiae growth inhibition, permissive medium, pilot counter-assay, permissive growth control for S. cerevisiae lifespan shortening project (AID 705); details: OD615, 24 h, at 10 µM, stronger effect = higher value
In short: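 Timing: 24 h exposure, 30 °C / Material: Saccharomyces cerevisiae strain carrying genetically modified DeaD replicative-lifespan system / Signal: OD at 615 nm / Compound: 10 µM single dose, 0.25% DMSO / Medium: SC raffinose/galactose permissive medium / Evaluation: reduction in yeast growth (OD615)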

Row | Compound | growth inhibition
1 | CCN1C(=O)CSc2ccc(C(=O)OC)cc21 | -6.5%
2 | CN(C(=O)c1ccc(=O)[nH]c1)C1(C(=O)NC2CCCCC2)CCCCC1 | -7.84%
3 | CCN1CCCC1CNC(=O)Cn1cnc2sc(C)c(S(=O)(=O)N3CCC(C)CC3)c2c1=O (stereo not given) | -4.5%
4 | CC1(C)CC(=O)c2cc(C(=O)N3CCN(CCO)CC3)c(=O)n(-c3ccc(Cl)cc3)c2C1 | -6.56%
5 | CCOc1cc(/C=N/n2cnnc2)ccc1OCC(=O)Nc1ccccc1OC | 0.995%
6 | Cc1c(NC2=C(Cl)C(=O)N(c3ccccc3)C2=O)c(=O)n(-c2ccccc2)n1C | 8.25%
7 | CCOC(=O)COc1cc2c(C(=O)OCC)c(C)oc2cc1Br | -10%
8 | Cc1ccc(NC2=CC(=O)CC(c3ccco3)C2)c(N)c1 (stereo not given) | -4.58%
9 | Cc1ccc(-c2nn3c(C)nnc3s2)cc1NC(=O)c1ccco1 | 3.94%
10 | CCCCn1c(C(C)NC(=O)COC)nc2ccccc21 (stereo not given) | -3.38%
11 | CCCCNC(=O)CS(=O)Cc1nc(-c2cccs2)oc1C (stereo not given) | -3.47%
12 | COc1ccc(-c2noc(Cc3ccccc3OC)n2)cc1 | -15.1%
13 | O=C(NC1CCCCCC1)C1CCN(S(=O)(=O)c2cccc3cccnc23)CC1 | 8.96%
14 | Cc1ccsc1C1C2=C(CC(C)(C)CC2=O)Nc2ncnn21 (stereo not given) | -13.7%
15 | O=C(OC1CCCCC1)c1ccc(NC(=O)c2ccco2)cc1 | -1.26%
16 | Cc1c(NC(=O)Oc2ccccc2)sc(=S)n1C | 14.5%
17 | CCCC(=O)NCCCc1nc2ccccc2n1CC | -7.75%
18 | CCC(=O)Nc1c2c(nn1-c1ccc(F)cc1)CS(=O)C2 (stereo not given) | -7.18%
19 | O=C(c1cc(C2CC2)on1)N1CCOCC1 | -4.11%
20 | COC(=O)c1ccc(NC(=O)c2cnc3scc(C)n3c2=O)cc1 | -9.29%

Row | Compound | growth inhibition
21 | Cc1ccnc(Nc2nc3ccccc3o2)n1 | 2.6%
22 | NC(=O)c1ccsc1NC(=O)C1CC1 | -0.315%
23 | Cn1c(=O)[nH]c(=O)c2c1nc(CN1CCOCC1)n2Cc1ccc(F)cc1 | -6.42%
24 | CCOc1ccc(N(CC(=O)Nc2ccc(OC)cc2)S(=O)(=O)c2c(C)noc2C)cc1 | -8.01%
25 | COCCn1c(=O)[nH]c2cc(C(=O)NCC3CCCO3)ccc2c1=O (stereo not given) | -6.33%
26 | CCOC(=O)c1ccc(NC(=O)CSc2nnc(Cn3c(=O)sc4ccccc43)n2C)cc1 | -8.11%
27 | COc1ccc(N(CC(=O)NCc2ccc3c(c2)OCO3)S(=O)(=O)c2c(C)nn(C)c2C)cc1 | -12.2%
28 | CCOC(=O)C1CCN(c2c(N3CCN(Cc4ccccc4)CC3)c(=O)c2=O)CC1 | -4.1%
29 | COc1ccc(NC(=O)C(c2ccccc2)N(C)C(=O)c2cnccn2)cc1 (stereo not given) | -4.62%
30 | c1cnn(-c2nc(N3CCOCC3)nc(N3CCOCC3)n2)c1 | 0.06%
31 | O=C(NCCCN1CCN(c2ccccc2F)CC1)C1CCCN(S(=O)(=O)c2cnc[nH]2)C1 (stereo not given) | 4.25%
32 | CCOc1ccc(N2CC(=O)SC2=S)cc1 | -6.07%
33 | O=C(NCCC1=CCCCC1)NC1CCCCC1 | -7.04%
34 | CCCCNC(=O)Nc1cc(C(=O)OC)ccc1C | -6.38%
35 | Cc1cccc(-c2nnc(-c3ccccc3)o2)c1 | -8.19%
36 | O=C1CCC(=O)N1c1ccc(CSc2nc3ccccc3[nH]2)cc1 | -4.96%
37 | CCCSc1nnc(Cn2c(=O)sc3ccccc32)n1C | -15.8%
38 | C=CCSC1=N/C(=C\c2ccc3c(c2)OCO3)C(=O)S1 | -6.71%
39 | COc1ccc(OC)c2c1sc(=NC(=O)C(C)C)n2C | -3.95%
40 | CCN(CC)c1cc(C)c2cc(NC(=O)CNC(C)=O)ccc2n1 | -10.4%
